pEC50: −log10 of the molar value. Calls of active or inactive are those of the source. The calls are words filed in the database; no cut-off is given here.
Tests used:
[1] = Cytotoxicity against mouse RAW264.7 cells assessed as reduction in number of cells by DAPI staining based high-content image analysis; assay type: toxicity, cell-based
Procedure, shortened: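 RAW264.7 seeded 20 h, infected 1 h with RFP-expressing S. Typhimurium (MOI 50), 100 mg/L gentamicin 1 h, then compound with 20 mg/L gentamicin 24 h. Cells stained with CellTracker Green, fixed in 3.7% formaldehyde, DAPI 0.2 mg/L. Whole-well high-content imaging at 10×; viable cells counted as DAPI-stained nuclei; CC50 calculated.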

Salmonella typhimurium [2] = experiment: Antibacterial activity against intracellular multidrug-resistant Salmonella typhimurium ATCC14028 infected in mouse RAW264.7 cells assessed as reduction in intracellular bacterial survival level by RFP staining based high-content image analysis; assay type: functional, organism-based, Salmonella enterica subsp. enterica serovar Typhimurium; conditions: Salmonella enterica, ATCC14028, RAW264.7
Procedure, shortened: (§1)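 RAW264.7 cells were seeded for 20 h, then infected for 1 h at MOI 50 with RFP-expressing bacteria (2 h subculture, OD600 0.6 ≈ 1×10^8 CFU/mL). Gentamicin 100 mg/L was given for 1 h, then compound plus 20 mg/L gentamicin for 24 h. Cells were stained with CellTracker Green, fixed, and stained with DAPI. Whole-well high-content imaging gave intracellular RFP intensity for EC50 and DAPI nuclei counts for CC50.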

[3] = Selectivity ratio of CC50 for cytotoxicity against mouse RAW264.7 cells to EC50 for antibacterial activity against intracellular multidrug-resistant Salmonella typhimurium ATCC14028 infected in mouse RAW264.7 cells; assay type: toxicity, cell-based; conditions: read-out: Ratio CC50/EC50; procedure, shortened: as §1
[4] = target: D(2) dopamine receptor (Homo sapiens) (UniProt P14416); experiment: Inhibition of isotope-labelled spiperone binding to recombinant dopamine D2 receptor (unknown origin)
D(2) dopamine receptor (Homo sapiens), sequence (P14416 whole entry): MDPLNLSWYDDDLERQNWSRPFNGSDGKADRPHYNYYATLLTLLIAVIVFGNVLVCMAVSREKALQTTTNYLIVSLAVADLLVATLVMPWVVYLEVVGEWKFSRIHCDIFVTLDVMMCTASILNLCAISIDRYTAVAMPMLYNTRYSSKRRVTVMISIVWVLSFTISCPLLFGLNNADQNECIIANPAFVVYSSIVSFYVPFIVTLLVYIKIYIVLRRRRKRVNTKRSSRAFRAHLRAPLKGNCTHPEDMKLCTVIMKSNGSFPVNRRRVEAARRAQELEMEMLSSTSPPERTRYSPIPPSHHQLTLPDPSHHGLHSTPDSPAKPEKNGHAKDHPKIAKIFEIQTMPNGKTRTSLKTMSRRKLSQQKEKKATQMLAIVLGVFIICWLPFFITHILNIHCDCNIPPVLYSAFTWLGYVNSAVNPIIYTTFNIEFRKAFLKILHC
Procedure, shortened: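 Human recombinant D2L receptor expressed in CHO cells (20 μg) incubated with increasing compound concentrations and 0.16 nM [3H]spiperone in Tris-HCl pH 7.4, 120 min at 25°C. Bound radioligand measured by filtration, washing and counting. Nonspecific binding defined with 10 μM haloperidol. Run as a contract service.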

[5] = Cytotoxicity against human monocytic THP-1 cells assessed as reduction in cell viability in presence of gentamicin and measured after 24 hrs by MTT assay; assay type: toxicity, cell-based
Procedure, shortened: (§2)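 Cells were seeded and grown 20 h, then given test compound for 24 h. Media were DMEM + 10% heat-inactivated FBS (RAW264.7, J774.1, INT-407), RPMI 1640 + 10% FBS (THP-1) and McCoy's 5A + 10% FBS (HT-29, HCT-116), at 37°C and 5% CO2. MTT was added at 0.5 g/L for 1 h, formazan dissolved in DMSO, and A570 read. CC50 was calculated by curve fitting.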

Salmonella typhi = experiment: Antibacterial activity against Salmonella typhi infected in mouse RAW264.7 cells assessed as reduction in number of viable intracellular bacteria incubated for 24 hrs by CFU assay; assay type: functional, organism-based, Salmonella enterica subsp. enterica serovar Typhi; conditions: Salmonella enterica, RAW264.7, 24 h
Procedure, shortened: (§3)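 Bacteria were subcultured 1:100 from overnight LB cultures for 2 h at 37°C and resuspended in PBS to OD600 0.6. Host cells in 6-well plates were infected at MOI 25 for 1 h, treated with 100 mg/L gentamicin for 1 h, then given compound plus 20 mg/L gentamicin for 24 h. Cells were lysed in 0.1% Triton X-100, and lysates were serially diluted and plated on LB agar (37°C, 18 h) for CFU counts.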

Salmonella typhimurium [6] = experiment: Antibacterial activity against intracellular ciprofloxacin-resistant Salmonella typhimurium NL10 infected in mouse RAW264.7 cells assessed as reduction in number of intracellular bacteria incubated for 24 hrs in presence of gentamycin by CFU assay; assay type: functional, organism-based, Salmonella enterica subsp. enterica serovar Typhimurium; conditions: Salmonella enterica, NL10, RAW264.7, 24 h; procedure, shortened: as §3
[7] = Cytotoxicity against human HCT-116 cells assessed as reduction in cell viability in presence of gentamicin and measured after 24 hrs by MTT assay; assay type: toxicity, cell-based; procedure, shortened: as §2
[8] = Cytotoxicity against PMA induced human macrophagic THP-1 cells assessed as reduction in cell viability in presence of gentamicin and measured after 24 hrs by MTT assay; assay type: toxicity, cell-based; conditions: PMA induced macrophagic THP-1 cells; procedure, shortened: as §2
Staphylococcus aureus = experiment: Antibacterial activity against methicillin-resistant Staphylococcus aureus USA 300 infected in mouse RAW264.7 cells assessed as reduction in number of viable intracellular bacteria incubated for 24 hrs by CFU assay; assay type: functional, organism-based; conditions: USA 300, RAW264.7, 24 h; procedure, shortened: as §3
Salmonella typhimurium [9] = experiment: Antibacterial activity against intracellular multidrug-resistant Salmonella typhimurium ATCC14028 infected in mouse J774.1 cells assessed as reduction in viability of intracellular bacteria incubated for 24 hrs in presence of gentamicin by CFU assay; assay type: functional, organism-based, Salmonella enterica subsp. enterica serovar Typhimurium; conditions: Salmonella enterica, ATCC14028, J774.1, 24 h; procedure, shortened: as §3
Salmonella typhimurium [10] = experiment: Antibacterial activity against intracellular multidrug-resistant Salmonella typhimurium ATCC14028 infected in human monocytic THP-1 cells assessed as reduction in viability of intracellular bacteria incubated for 24 hrs in presence of gentamicin by CFU assay; assay type: functional, organism-based, Salmonella enterica subsp. enterica serovar Typhimurium; conditions: Salmonella enterica, ATCC14028, THP-1, 24 h; procedure, shortened: as §3
Listeria monocytogenes = experiment: Antibacterial activity against Listeria monocytogenes infected in mouse RAW264.7 cells assessed as reduction in number of viable intracellular bacteria incubated for 24 hrs by CFU assay; assay type: functional, organism-based; conditions: RAW264.7, 24 h
Procedure, shortened: (§4)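 RAW264.7 macrophages in DMEM + 10% heat-inactivated FBS infected 1 h at MOI 25 with bacteria (overnight LB culture diluted 1:100, grown 2 h at 37°C, resuspended in PBS to OD600 0.6). Washed, 100 mg/L gentamicin 1 h, then compound plus 20 mg/L gentamicin for 24 h. Lysed in 0.1% Triton X-100/PBS 10 min at 37°C, lysates serially diluted onto LB agar, colonies counted after 18 h at 37°C.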

[11] = Cytotoxicity against mouse RAW264.7 cells assessed as reduction in cell viability measured after 24 hrs by MTT assay; assay type: toxicity, cell-based; procedure, shortened: as §2
[12] = Cytotoxicity against human Intestine 407 cells assessed as reduction in cell viability in presence of gentamicin and measured after 24 hrs by MTT assay; assay type: toxicity, cell-based; procedure, shortened: as §2
Salmonella typhimurium [13] = experiment: Antibacterial activity against intracellular multidrug-resistant Salmonella typhimurium ATCC14028 infected in mouse RAW264.7 cells assessed as reduction in number of intracellular bacteria incubated for 24 hrs in presence of gentamycin by CFU assay; assay type: functional, organism-based, Salmonella enterica subsp. enterica serovar Typhimurium; conditions: Salmonella enterica, ATCC14028, RAW264.7, 24 h; procedure, shortened: as §3
Salmonella typhimurium [14] = experiment: Antibacterial activity against intracellular multidrug-resistant Salmonella typhimurium ATCC14028 infected in human HCT-116 cells assessed as reduction in viability of intracellular bacteria incubated for 24 hrs in presence of gentamicin by CFU assay; assay type: functional, organism-based, Salmonella enterica subsp. enterica serovar Typhimurium; conditions: Salmonella enterica, ATCC14028, HCT-116, 24 h; procedure, shortened: as §3
Salmonella typhimurium [15] = experiment: Antibacterial activity against intracellular multidrug-resistant Salmonella typhimurium ATCC14028 infected in human Intestine 407 cells assessed as reduction in viability of intracellular bacteria incubated for 24 hrs in presence of gentamicin by CFU assay; assay type: functional, organism-based, Salmonella enterica subsp. enterica serovar Typhimurium; conditions: Salmonella enterica, ATCC14028, Intestine 407, 24 h; procedure, shortened: as §3
Salmonella typhimurium [16] = experiment: Antibacterial activity against intracellular multidrug-resistant clinical isolate Salmonella typhimurium CGC18 infected in mouse RAW264.7 cells assessed as reduction in number of intracellular bacteria incubated for 24 hrs in presence of gentamycin by CFU assay; assay type: functional, organism-based, Salmonella enterica subsp. enterica serovar Typhimurium; conditions: Salmonella enterica, CGC18, RAW264.7, 24 h; procedure, shortened: as §3
Salmonella typhimurium [17] = experiment: Antibacterial activity against intracellular multidrug-resistant Salmonella typhimurium ATCC14028 infected in PMA induced human macrophagic THP-1 cells assessed as reduction in viability of intracellular bacteria incubated for 24 hrs in presence of gentamicin by CFU assay; assay type: functional, organism-based, Salmonella enterica subsp. enterica serovar Typhimurium; conditions: Salmonella enterica, ATCC14028, THP-1, 24 h; procedure, shortened: as §3
Yersinia enterocolitica = experiment: Antibacterial activity against Yersinia enterocolitica infected in mouse RAW264.7 cells assessed as reduction in number of viable intracellular bacteria incubated for 24 hrs by CFU assay; assay type: functional, organism-based; conditions: RAW264.7, 24 h; procedure, shortened: as §4
Salmonella typhimurium [18] = experiment: Antibacterial activity against intracellular multidrug-resistant Salmonella typhimurium ATCC14028 infected in human HT-29 cells assessed as reduction in viability of intracellular bacteria incubated for 24 hrs in presence of gentamicin by CFU assay; assay type: functional, organism-based, Salmonella enterica subsp. enterica serovar Typhimurium; conditions: Salmonella enterica, ATCC14028, HT-29, 24 h; procedure, shortened: as §3
[19] = Cytotoxicity against mouse J774.1 cells assessed as reduction in cell viability in presence of gentamicin and measured after 24 hrs by MTT assay; assay type: toxicity, cell-based; procedure, shortened: as §2
[20] = Cytotoxicity against human HT-29 cells assessed as reduction in cell viability in presence of gentamicin and measured after 24 hrs by MTT assay; assay type: toxicity, cell-based; procedure, shortened: as §2

Structure (SMILES): Fc1ccc(CCNC2=Nc3ccccc3Oc3ccc(Cl)cc32)cc1
- CC50 [1]: > 90 µM
- pEC50 (Salmonella typhimurium [2]): 4.35
- selectivity ratio [3]: > 2

Structure (SMILES): Clc1ccc2c(c1)C(NCCc1ccc(Cl)c(Cl)c1)=Nc1ccccc1O2
- CC50 [1]: 82.7 µM
- pEC50 (Salmonella typhimurium [2]): 4.51
- selectivity ratio [3]: 2.7

Structure (SMILES): Clc1ccc2c(c1)C(N1CCNCC1)=Nc1ccccc1O2 [AMOXAPINE]
- CC50 [1]: 107 µM
- pEC50 (Salmonella typhimurium [2]): 5.14
- inhibition [4]: Active
- selectivity ratio [3]: 14.8

Structure (SMILES): Clc1ccc2c(c1)C(NCCCN1CCCC1)=Nc1ccccc1O2
- CC50 [1]: 16.3 µM
- pEC50 (Salmonella typhimurium [2]): 5.95
- selectivity ratio [3]: 14.6

Structure (SMILES): Clc1ccc2c(c1)C(NCCc1ccccc1)=Nc1ccccc1O2
- CC50 [1]: 56.3 µM
- pEC50 (Salmonella typhimurium [2]): 4.67
- selectivity ratio [3]: 2.7

Structure (SMILES): O=C1CCCN1CCCNC1=Nc2ccccc2Oc2ccc(Cl)cc21
- CC50 [1]: > 90 µM
- pEC50 (Salmonella typhimurium [2]): < 4.05

Structure (SMILES): Oc1ccc(CCNC2=Nc3ccccc3Oc3ccc(Cl)cc32)cc1
- CC50 [1]: 52.1 µM
- pEC50 (Salmonella typhimurium [2]): 4.47
- selectivity ratio [3]: 1.6

Structure (SMILES): Clc1ccc2c(c1)C(NCCN1CCNCC1)=Nc1ccccc1O2
- CC50 at 24 h [5]: 28.4 µM
- pEC50 (Salmonella typhi): 6.55
- pEC50 (Salmonella typhimurium [6]): 6.19
- CC50 at 24 h [7]: 41 µM
- CC50 at 24 h [8]: 30.3 µM
- pEC50 (Staphylococcus aureus): 5.76
- pEC50 (Salmonella typhimurium [9]): 6.66
- CC50 [1]: 23.4 µM
- pEC50 (Salmonella typhimurium [2]): 6.41
- pEC50 (Salmonella typhimurium [10]): 5.75
- pEC50 (Listeria monocytogenes): 5.82
- CC50 at 24 h [11]: 20.7 µM
- CC50 at 24 h [12]: 40.5 µM
- pEC50 (Salmonella typhimurium [13]): 6.62
- pEC50 (Salmonella typhimurium [14]): 5.61
- pEC50 (Salmonella typhimurium [15]): 5.52
- pEC50 (Salmonella typhimurium [16]): 6.20
- pEC50 (Salmonella typhimurium [17]): 6.66
- pEC50 (Yersinia enterocolitica): 6.08
- pEC50 (Salmonella typhimurium [18]): 5.39
- selectivity ratio [3]: 60
- CC50 at 24 h [19]: 15.4 µM
- CC50 at 24 h [20]: 32.5 µM

Structure (SMILES): NCC(=O)Nc1ccc(-n2nc(C(F)(F)F)cc2-c2ccc3c(ccc4ccccc43)c2)cc1 [AR-12]
- CC50 [1]: 7.7 µM

Structure (SMILES): Clc1ccc2c(c1)C(NCCc1cccnc1)=Nc1ccccc1O2
- CC50 [1]: 74 µM
- pEC50 (Salmonella typhimurium [2]): 4.42
- selectivity ratio [3]: 1.9

Structure (SMILES): Clc1ccc(CCNC2=Nc3ccccc3Oc3ccc(Cl)cc32)cc1
- CC50 [1]: > 90 µM
- pEC50 (Salmonella typhimurium [2]): 4.27
- selectivity ratio [3]: > 1.7

Structure (SMILES): CCCNC1=Nc2ccccc2Oc2ccc(Cl)cc21
- CC50 [1]: 112 µM
- pEC50 (Salmonella typhimurium [2]): 4.25
- selectivity ratio [3]: 2

Structure (SMILES): CCCCCNC1=Nc2ccccc2Oc2ccc(Cl)cc21
- CC50 [1]: 72.7 µM
- pEC50 (Salmonella typhimurium [2]): 4.27
- selectivity ratio [3]: 1.3
